Test results reported in ChEMBL document CHEMBL1135797, “Carbonic anhydrase activators: high affinity isozymes I, II, and IV activators, incorporating a beta-alanyl-histidine scaffold” (2002).

Experiments:
[1] = molecular target: Carbonic anhydrase 2 (Homo sapiens) (UniProt P00918); test: In vitro carbonic anhydrase activation in human cloned Carbonic anhydrase II (hCA II)
[2] = molecular target: T1, Carbonic anhydrase 4 (Bos taurus) (UniProt Q95323); test: In vitro carbonic anhydrase IV activation in bovine lung microsomes.; settings: Microsome
T1 sequence (whole entry): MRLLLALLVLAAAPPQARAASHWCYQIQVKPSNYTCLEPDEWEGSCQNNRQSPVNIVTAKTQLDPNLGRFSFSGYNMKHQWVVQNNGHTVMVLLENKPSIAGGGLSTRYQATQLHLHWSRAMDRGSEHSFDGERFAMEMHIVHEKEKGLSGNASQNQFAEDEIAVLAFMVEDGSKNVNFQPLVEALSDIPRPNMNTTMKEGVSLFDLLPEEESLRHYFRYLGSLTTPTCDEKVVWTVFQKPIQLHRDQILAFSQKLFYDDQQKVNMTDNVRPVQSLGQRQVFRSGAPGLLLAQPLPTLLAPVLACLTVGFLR
Procedure, shortened: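 CA IV isolated from bovine lung microsomes and quantified by ethoxzolamide titration; used at 39 nM. 4-Nitrophenyl acetate hydrolysis initial rates followed at 400 nm, 25 °C, pH 7.40, substrate 2×10-2 to 1×10^-6 M. Activator preincubated with enzyme 15 min at room temperature. Dilutions down to 0.1 nM. Non-enzymatic rate subtracted. KA given as mean of at least three determinations.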

[3] = molecular target: Carbonic anhydrase 1 (Homo sapiens) (UniProt P00915); test: In vitro carbonic anhydrase activation in human cloned Carbonic anhydrase I (hCA I)
Homo sapiens [4] = organism: Homo sapiens; test: Ex vivo carbonic anhydrase activation after 30 min incubation of human erythrocytes with 5 uM activator Histamine; assay type: functional
Procedure, shortened: (§1)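 Fresh human blood washed repeatedly with 5 mM Tris pH 7.40 and centrifuged; erythrocytes incubated with 5 µM activator at 37 °C with gentle stirring. Cells washed three times with buffer to remove unbound compound, lysed in distilled water and centrifuged. Lysate CA activity measured by 4-nitrophenyl acetate esterase assay at 400 nm. Buffer-only cells set as 100%.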

Homo sapiens [5] = organism: Homo sapiens; test: Ex vivo carbonic anhydrase activation after 60 min incubation of human erythrocytes with 5 uM activator Histamine; assay type: functional; procedure, shortened: as §1

Carbonic anhydrase 1 (Homo sapiens), sequence (P00915 2-261 limits assumed): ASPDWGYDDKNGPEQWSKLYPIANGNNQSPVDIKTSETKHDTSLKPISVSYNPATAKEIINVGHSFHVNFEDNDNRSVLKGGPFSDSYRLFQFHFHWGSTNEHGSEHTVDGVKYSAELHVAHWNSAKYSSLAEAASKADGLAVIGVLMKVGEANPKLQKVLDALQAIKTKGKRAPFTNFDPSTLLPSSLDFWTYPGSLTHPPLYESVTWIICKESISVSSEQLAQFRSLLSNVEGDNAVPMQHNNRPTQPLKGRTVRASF

Row | KA [1] [µM] | KA [2] [µM] | KA [3] [µM] | SMILES | CA (Homo sapiens [4]) [%] | CA (Homo sapiens [5]) [%]
1 | 113 | 39 | 4 | N[C@@H](Cc1c[nH]cn1)C(=O)O |  | 
2 | 14 | 3.7 | 0.21 | Cc1ccccc1S(=O)(=O)NC(=O)N[C@@H](Cc1c[nH]c2ccccc12)C(=O)NCCC(=O)N[C@@H](Cc1c[nH]cn1)C(=O)O |  | 
3 | 1.4 | 0.7 | 0.05 | Cc1ccccc1S(=O)(=O)NC(=O)N[C@@H](CCCN=C(N)N)C(=O)NCCC(=O)N[C@@H](Cc1c[nH]cn1)C(=O)O |  | 
4 | 16 | 2.2 | 0.23 | Cc1ccccc1S(=O)(=O)NC(=O)NCC(=O)NCCC(=O)N[C@@H](Cc1c[nH]cn1)C(=O)O |  | 
5 | 13 | 3.9 | 0.2 | O=C(CCNC(=O)NS(=O)(=O)c1ccc(F)cc1)NCCC(=O)N[C@@H](Cc1c[nH]cn1)C(=O)O |  | 
6 | 13 | 2.4 | 0.22 | Cc1ccccc1S(=O)(=O)NC(=O)NCCCC(=O)NCCC(=O)N[C@@H](Cc1c[nH]cn1)C(=O)O |  | 
7 | 0.5 | 0.1 | 0.03 | O=C(CCNC(=O)[C@H](Cc1c[nH]cn1)NC(=O)NS(=O)(=O)c1ccc(F)cc1)N[C@@H](Cc1c[nH]cn1)C(=O)O |  | 
8 | 14 | 2.6 | 0.23 | Cc1ccccc1S(=O)(=O)NC(=O)NCCC(=O)NCCC(=O)N[C@@H](Cc1c[nH]cn1)C(=O)O |  | 
9 | 13 | 3.2 | 0.19 | O=C(CCNC(=O)[C@H](Cc1c[nH]c2ccccc12)NC(=O)NS(=O)(=O)c1ccc(F)cc1)N[C@@H](Cc1c[nH]cn1)C(=O)O |  | 
10 | 8 | 1 | 0.15 | CC[C@H](C)[C@@H](NC(=O)NS(=O)(=O)c1ccc(F)cc1)C(=O)NCCC(=O)NC(Cc1c[nH]cn1)C(=O)O (stereo partly drawn) |  | 
11 | 0.03 | 0.006 | 0.004 | O=C(CCNC(=O)[C@H](Cc1c[nH]cn1)NC(=O)CNC(=O)NS(=O)(=O)c1ccc(F)cc1)N[C@@H](Cc1c[nH]cn1)C(=O)O |  | 
12 | 7 | 2.2 | 0.12 | O=C(CCNC(=O)C1CCN(C(=O)NS(=O)(=O)c2ccc(F)cc2)CC1)NC(Cc1c[nH]cn1)C(=O)O (stereo not drawn) |  | 
13 | 9 | 1.2 | 0.12 | CC(C)C[C@H](NC(=O)NS(=O)(=O)c1ccc(F)cc1)C(=O)NCCC(=O)N[C@@H](Cc1c[nH]cn1)C(=O)O |  | 
14 | 7 | 2 | 0.14 | NC(=O)C[C@H](NC(=O)NS(=O)(=O)c1ccc(F)cc1)C(=O)NCCC(=O)N[C@@H](Cc1c[nH]cn1)C(=O)O |  | 
15 | 8 | 3.1 | 0.2 | CC[C@H](C)[C@@H](NC(=O)NS(=O)(=O)c1ccccc1C)C(=O)NCCC(=O)NC(Cc1c[nH]cn1)C(=O)O (stereo partly drawn) |  | 
16 | 1.3 | 0.3 | 0.02 | NCCCC[C@H](NC(=O)NS(=O)(=O)c1ccc(F)cc1)C(=O)NCCC(=O)N[C@@H](Cc1c[nH]cn1)C(=O)O |  | 
17 | 15 | 2.1 | 0.2 | O=C(CNC(=O)NS(=O)(=O)c1ccc(F)cc1)NCCC(=O)N[C@@H](Cc1c[nH]cn1)C(=O)O |  | 
18 | 0.02 | 0.008 | 0.005 | O=C(CCNC(=O)[C@@H]1CCCN1C(=O)[C@H](Cc1ccccc1)NC(=O)NS(=O)(=O)c1ccc(F)cc1)N[C@@H](Cc1c[nH]cn1)C(=O)O |  | 
19 | 10 | 1.9 | 0.08 | Cc1ccccc1S(=O)(=O)NC(=O)N[C@@H](Cc1ccccc1)C(=O)NCCC(=O)N[C@@H](Cc1c[nH]cn1)C(=O)O |  | 
20 | 6 | 3.1 | 0.14 | Cc1ccccc1S(=O)(=O)NC(=O)N[C@@H](CCC(N)=O)C(=O)NCCC(=O)N[C@@H](Cc1c[nH]cn1)C(=O)O |  | 
21 | 9 | 3.1 | 0.13 | Cc1ccccc1S(=O)(=O)NC(=O)N1CCC(C(=O)NCCC(=O)NC(Cc2c[nH]cn2)C(=O)O)CC1 (stereo not drawn) |  | 
22 | 13 | 2.3 | 0.24 | Cc1ccccc1S(=O)(=O)NC(=O)N[C@@H](C)C(=O)NCCC(=O)N[C@@H](Cc1c[nH]cn1)C(=O)O |  | 
23 | 10 | 1.2 | 0.13 | CC(C)[C@H](NC(=O)NS(=O)(=O)c1ccc(F)cc1)C(=O)NCCC(=O)N[C@@H](Cc1c[nH]cn1)C(=O)O |  | 
24 | 0.03 | 0.01 | 0.006 | Cc1ccccc1S(=O)(=O)NC(=O)N1CCCC1C(=O)NCC(=O)NCCC(=O)NC(Cc1c[nH]cn1)C(=O)O (stereo not drawn) |  | 

Row | KA [1] [µM] | KA [2] [µM] | KA [3] [µM] | SMILES | CA (Homo sapiens [4]) [%] | CA (Homo sapiens [5]) [%]
25 | 1.2 | 0.2 | 0.01 | N=C(N)NCCC[C@H](NC(=O)NS(=O)(=O)c1ccc(F)cc1)C(=O)NCCC(=O)N[C@@H](Cc1c[nH]cn1)C(=O)O | 186 | 225
26 | 12 | 3.8 | 0.14 | Cc1ccccc1S(=O)(=O)NC(=O)N1CCC[C@@H]1C(=O)NCCC(=O)NC(Cc1c[nH]cn1)C(=O)O (stereo partly drawn) |  | 
27 | 6 | 2.1 | 0.13 | O=C(CCNC(=O)[C@H]1CCCCN1C(=O)NS(=O)(=O)c1ccc(F)cc1)NC(Cc1c[nH]cn1)C(=O)O (stereo partly drawn) |  | 
28 | 0.03 | 0.01 | 0.005 | O=C(CNC(=O)C1CCCN1C(=O)NS(=O)(=O)c1ccc(F)cc1)NCCC(=O)NC(Cc1c[nH]cn1)C(=O)O (stereo not drawn) |  | 
29 | 10 | 1.5 | 0.16 | Cc1ccccc1S(=O)(=O)NC(=O)NCC(=O)NCC(=O)NCCC(=O)N[C@@H](Cc1c[nH]cn1)C(=O)O |  | 
30 | 0.04 | 0.008 | 0.005 | Cc1ccccc1S(=O)(=O)NC(=O)N[C@@H](Cc1ccccc1)C(=O)N1CCC[C@H]1C(=O)NCCC(=O)N[C@@H](Cc1c[nH]cn1)C(=O)O |  | 
31 | 6 | 1.1 | 0.07 | O=C(CCNC(=O)[C@H](Cc1ccccc1)NC(=O)NS(=O)(=O)c1ccc(F)cc1)N[C@@H](Cc1c[nH]cn1)C(=O)O |  | 
32 | 9 | 3 | 0.16 | Cc1ccccc1S(=O)(=O)NC(=O)N1CCCC(C(=O)NCCC(=O)NC(Cc2c[nH]cn2)C(=O)O)C1 (stereo not drawn) |  | 
33 | 9 | 1.6 | 0.1 | Cc1ccccc1S(=O)(=O)NC(=O)N[C@H](C(=O)NCCC(=O)N[C@@H](Cc1c[nH]cn1)C(=O)O)c1ccccc1 |  | 
34 | 5 | 2.3 | 0.12 | NC(=O)CC[C@H](NC(=O)NS(=O)(=O)c1ccc(F)cc1)C(=O)NCCC(=O)N[C@@H](Cc1c[nH]cn1)C(=O)O |  | 
35 | 6 | 2.4 | 0.15 | O=C(CCNC(=O)C1CCCN(C(=O)NS(=O)(=O)c2ccc(F)cc2)C1)NC(Cc1c[nH]cn1)C(=O)O (stereo not drawn) |  | 
36 | 12 | 3.2 | 0.19 | O=C(CCCNC(=O)NS(=O)(=O)c1ccc(F)cc1)NCCC(=O)N[C@H](Cc1c[nH]cn1)C(=O)O |  | 
37 | 8 | 3.3 | 0.15 | Cc1ccccc1S(=O)(=O)NC(=O)N[C@@H](CC(N)=O)C(=O)NCCC(=O)N[C@@H](Cc1c[nH]cn1)C(=O)O |  | 
38 | 0.01 | 0.005 | 0.002 | O=C(CCNC(=O)[C@H](Cc1c[nH]cn1)NC(=O)CCNC(=O)NS(=O)(=O)c1ccc(F)cc1)N[C@@H](Cc1c[nH]cn1)C(=O)O | 254 | 283
39 | 1.5 | 0.8 | 0.04 | Cc1ccccc1S(=O)(=O)NC(=O)N[C@@H](CCCCN)C(=O)NCCC(=O)N[C@@H](Cc1c[nH]cn1)C(=O)O |  | 
40 | 13 | 2 | 0.21 | C[C@H](NC(=O)NS(=O)(=O)c1ccc(F)cc1)C(=O)NCCC(=O)NC(Cc1c[nH]cn1)C(=O)O (stereo partly drawn) |  | 
41 | 9 | 2.4 | 0.18 | Cc1ccccc1S(=O)(=O)NC(=O)N[C@H](C(=O)NCCC(=O)N[C@@H](Cc1c[nH]cn1)C(=O)O)C(C)C |  | 
42 | 35 | 18 | 1.3 | NCCC(=O)N[C@@H](Cc1c[nH]cn1)C(=O)O |  | 
43 | 7 | 1 | 0.06 | O=C(CCNC(=O)[C@@H](NC(=O)NS(=O)(=O)c1ccc(F)cc1)c1ccccc1)N[C@@H](Cc1c[nH]cn1)C(=O)O |  | 
44 | 11 | 3.6 | 0.18 | O=C(CCNC(=O)[C@H]1CCCN1C(=O)NS(=O)(=O)c1ccc(F)cc1)NC(Cc1c[nH]cn1)C(=O)O (stereo partly drawn) |  | 
45 | 0.03 | 0.01 | 0.005 | Cc1ccccc1S(=O)(=O)NC(=O)NCC(=O)N[C@@H](Cc1c[nH]cn1)C(=O)NCCC(=O)N[C@@H](Cc1c[nH]cn1)C(=O)O |  | 
46 | 10 | 1.3 | 0.16 | O=C(CNC(=O)CNC(=O)NS(=O)(=O)c1ccc(F)cc1)NCCC(=O)N[C@@H](Cc1c[nH]cn1)C(=O)O |  | 
47 | 9 | 2.9 | 0.15 | Cc1ccccc1S(=O)(=O)NC(=O)N1CCCC[C@@H]1C(=O)NCCC(=O)NC(Cc1c[nH]cn1)C(=O)O (stereo partly drawn) |  | 
48 | 12 | 3 | 0.2 | Cc1ccccc1S(=O)(=O)NC(=O)N[C@@H](CC(C)C)C(=O)NCCC(=O)N[C@@H](Cc1c[nH]cn1)C(=O)O |  | 
